According to ChEMBL document CHEMBL3864174, “Scaffold-Hopping of Aurones: 2-Arylideneimidazo[1,2-a]pyridinones as Topoisomerase IIα-Inhibiting Anticancer Agents” (ACS Med Chem Lett, 2016):
Calls of active or inactive are those of the source. The rule behind the calls is not given here.

How the values were obtained:
[1] = target: DNA topoisomerase 2-alpha (Homo sapiens) (UniProt P11388); assay: Inhibition of human Topo2alpha-mediated kDNA decatenation at 100 uM after 30 mins by SDS-based agarose gel electrophoresis
[2] = Cytotoxicity against African green monkey Vero cells assessed as reduction in colony formation after 48 hrs by crystal violet-staining based assay; format: toxicity, cell-based; conditions: chlorocebus sabaeus; for CC50 at 48 h: Vero cells, read-out: LC50; for Activity: vero, 48 h
[3] = (§1) Cytotoxicity against HEK293T cells assessed as cells growth inhibition after 48 hrs by MTT assay; format: functional, cell-based; conditions: Homo sapiens, HEK-293T
In short: (§2)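 MTT colorimetric assay. HEK-293T (kidney line) and VERO cells were tested, and the IC50 was taken as the concentration giving 50% growth inhibition.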

[4] = Cytotoxicity against African green monkey Vero cells assessed as cells growth inhibition after 48 hrs by MTT assay; format: toxicity, cell-based, Chlorocebus sabaeus; conditions: for IC50 at 48 h: African green monkey (Chlorocebus sabaeus), Vero cells; for Activity: chlorocebus sabaeus, vero, 48 h; in short: as §2
MCF7 [5] = assay: Cytotoxicity against human MCF7 cells assessed as reduction in colony formation after 48 hrs by crystal violet-staining based assay; format: functional, cell-based
[6] = (§3) Cytotoxicity against HEK293T cells assessed as reduction in colony formation after 48 hrs by crystal violet-staining based assay; format: functional; conditions: Homo sapiens, HEK-293T, read-out: LC50 (the source's name)
[7] = Cytotoxicity against human MDA-MB-231 cells assessed as reduction in cell viability after 48 hrs by MTT assay; format: functional, cell-based; conditions: MDA-MB-231, 48 h
MCF7 [8] = assay: Cytotoxicity against human MCF7 cells assessed as cells growth inhibition after 48 hrs by MTT assay; format: functional, cell-based
[9] = Cytotoxicity against human MDA-MB-468 cells assessed as reduction in cell viability after 48 hrs by MTT assay; format: functional, cell-based; conditions: MDA-MB-468, 48 h
HEK-293T [10] = assay: as §1; format: functional, cell-based; conditions: Homo sapiens; in short: as §2
HEK-293T [11] = assay: as §3; format: functional; conditions: Homo sapiens
[12] = Inhibition of tubulin polymerization in human MCF7 cells assessed as suppression of protein assembly after 15 mins by spectrophotometric analysis; format: cell-based
[13] = target: DNA topoisomerase 2-alpha (Homo sapiens) (UniProt P11388); assay: Poison activity at human Topo2alpha using pUC19 as substrate assessed as DNA cleavage-complex formation at 100 uM measured after 20 mins by ethidium bromide staining based SDS-agarose gel electrophoresis
[14] = Cell cycle arrest in human MCF7 cells assessed as accumulation at subG1 phase at 100 nM after 48 hrs by propidium iodide-staining based FACS analysis (reference value: 0.8 +/- 0.1 %); format: functional
[15] = Cell cycle arrest in human MCF7 cells assessed as accumulation at G2/M phase at 70 nM after 48 hrs by propidium iodide-staining based FACS analysis (reference value: 41 +/- 2.8 %); format: functional
MCF7 [16] = assay: Inhibition of topoisomerase in human MCF7 cell nuclear lysates assessed as reduction in relaxation of supercoiled plasmid DNA NFkB substrate at 10 to 70 nM after 30 mins by ethidium bromide-staining based agarose gel electrophoresis
In short: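 Ex vivo topoisomerase assay using MCF-7 nuclear lysate with NFkB plasmid as substrate. Compound ranged from 10 nM to 75 nM, with lanes for plasmid alone and untreated lysate, and an etoposide lane at 45 µM.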

[17] = Binding affinity to DNA (unknown origin) assessed as occurrence of hypochromism after 1 hr by UV-Vis spectrophotometric analysis
In short: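 UV absorption of DNA near 260 nm, recorded with and without increasing compound concentrations; hypochromism was taken as the binding read-out.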

[18] = Cell cycle arrest in human MCF7 cells assessed as accumulation at G0 phase at 2000 nM after 48 hrs by propidium iodide-staining based FACS analysis; format: functional
[19] = Cell cycle arrest in human MCF7 cells assessed as accumulation at G2/M phase at 2000 nM after 48 hrs by propidium iodide-staining based FACS analysis; format: functional

DNA topoisomerase 2-alpha (Homo sapiens), sequence (P11388 whole entry): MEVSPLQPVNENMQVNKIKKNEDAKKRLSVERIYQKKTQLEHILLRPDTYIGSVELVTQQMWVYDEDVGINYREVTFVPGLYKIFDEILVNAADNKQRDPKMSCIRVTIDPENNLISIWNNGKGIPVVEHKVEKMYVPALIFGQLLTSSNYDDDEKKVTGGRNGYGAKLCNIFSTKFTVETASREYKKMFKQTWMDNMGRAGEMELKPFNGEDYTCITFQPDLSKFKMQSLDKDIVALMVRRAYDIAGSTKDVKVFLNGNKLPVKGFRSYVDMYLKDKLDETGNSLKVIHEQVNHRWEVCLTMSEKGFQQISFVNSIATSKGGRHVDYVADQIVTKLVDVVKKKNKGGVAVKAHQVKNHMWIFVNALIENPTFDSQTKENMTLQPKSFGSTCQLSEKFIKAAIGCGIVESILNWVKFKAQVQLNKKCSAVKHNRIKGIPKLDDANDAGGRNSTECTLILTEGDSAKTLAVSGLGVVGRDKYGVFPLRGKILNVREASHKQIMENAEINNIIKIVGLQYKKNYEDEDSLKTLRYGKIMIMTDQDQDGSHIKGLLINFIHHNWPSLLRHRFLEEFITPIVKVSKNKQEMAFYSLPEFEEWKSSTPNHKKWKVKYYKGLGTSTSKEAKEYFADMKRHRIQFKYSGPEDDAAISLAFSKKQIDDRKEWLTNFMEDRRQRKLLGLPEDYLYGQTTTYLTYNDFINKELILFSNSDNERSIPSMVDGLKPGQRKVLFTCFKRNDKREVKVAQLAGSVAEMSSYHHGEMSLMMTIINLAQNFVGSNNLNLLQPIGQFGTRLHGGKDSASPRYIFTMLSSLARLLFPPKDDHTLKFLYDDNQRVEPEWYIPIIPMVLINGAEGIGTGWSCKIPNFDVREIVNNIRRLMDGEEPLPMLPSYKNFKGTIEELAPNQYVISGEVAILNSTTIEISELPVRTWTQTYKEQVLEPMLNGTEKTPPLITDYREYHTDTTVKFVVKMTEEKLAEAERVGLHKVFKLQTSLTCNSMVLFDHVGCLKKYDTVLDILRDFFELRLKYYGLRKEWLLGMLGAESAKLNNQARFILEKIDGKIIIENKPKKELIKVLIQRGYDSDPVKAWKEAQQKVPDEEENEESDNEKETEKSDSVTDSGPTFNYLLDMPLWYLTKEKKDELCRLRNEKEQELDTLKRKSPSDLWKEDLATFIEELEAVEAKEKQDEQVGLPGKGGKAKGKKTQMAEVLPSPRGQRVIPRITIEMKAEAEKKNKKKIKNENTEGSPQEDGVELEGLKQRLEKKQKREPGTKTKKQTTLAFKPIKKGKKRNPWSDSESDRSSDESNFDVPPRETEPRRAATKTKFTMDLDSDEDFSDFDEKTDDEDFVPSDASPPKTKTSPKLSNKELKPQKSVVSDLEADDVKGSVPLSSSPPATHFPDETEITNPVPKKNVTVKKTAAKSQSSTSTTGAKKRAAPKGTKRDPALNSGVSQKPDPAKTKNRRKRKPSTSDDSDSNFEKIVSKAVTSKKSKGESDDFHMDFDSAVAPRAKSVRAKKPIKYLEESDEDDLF

Structure (SMILES)	inhibition [1]	CC50 at 48 h [2] [nM]	IC50 [3] [nM]	IC50 at 48 h [4] [nM]	Activity (MCF7 [5])	CC50 [6] [nM]	also measured
COc1cccc(/C=C2\N=C3C=CC=CN3C2=O)c1	Active	1500	80	1500	Active	75	–
O=C1/C(=C/c2ccc(Br)cc2)Oc2ccccc21	Active	–	900	2400	Dose-dependent effect	–	IC50 [7]: 600 to 840 nM; growth inhibition (GI) (MCF7 [8]): Dose-dependent effect; Activity [2]: Dose-dependent effect; IC50 [9]: 600 to 840 nM; growth inhibition (GI) (HEK-293T [10]): Dose-dependent effect; Activity [4]: Dose-dependent effect; Activity (HEK-293T [11]): Dose-dependent effect
CC1=CN2C(=O)/C(=C/c3ccc(Cl)cc3)N=C2C=C1	Active	–	–	–	–	–	–
O=C1/C(=C/c2ccc(Cl)cc2)N=C2C=CC=CN12	Active	1500	30	200	Active	40	–
O=C1/C(=C/c2ccc(Br)cc2)N=C2C=CC=CN12	Active	1500	45	200	Dose-dependent effect	20	IC50 [7]: 76 nM; growth inhibition (GI) (MCF7 [8]): Dose-dependent effect; IC50 [12]: 60 nM; Activity [2]: Dose-dependent effect; Activity [13]: Active; Activity [14]: 19.9%; IC50 [9]: 70 nM; growth inhibition (GI) (HEK-293T [10]): Dose-dependent effect; Activity [4]: Dose-dependent effect; Activity [15]: 33.2%; inhibition (MCF7 [16]): Active; Kb [17]: 2.5e+06 M⁻¹; Activity (HEK-293T [11]): Dose-dependent effect
COc1ccc(/C=C2\N=C3C=CC(Cl)=CN3C2=O)cc1	–	1500	80	1500	Active	40	–
CN(C)c1ccc(/C=C2\N=C3C=CC=CN3C2=O)cc1	Active	–	–	–	–	–	–
COc1ccc(OC)c(/C=C2\N=C3C=CC=CN3C2=O)c1	Active	1500	150	1500	Active	60	–
O=C1/C(=C/c2ccc(Cl)cc2)N=C2C=CC(Cl)=CN12	Active	1500	45	1500	Active	40	–
COc1cc([C@@H]2c3cc4c(cc3[C@@H](O[C@@H]3O[C@@H]5CO[C@@H](C)O[C@H]5[C@H](O)[C@H]3O)[C@H]3COC(=O)[C@H]23)OCO4)cc(OC)c1O [ETOPOSIDE]	Active	–	22000	50000	–	–	–
COc1ccc(/C=C2\Oc3ccccc3C2=O)cc1 [4'-METHOXY-AURONE]	Active	–	700	2500	Dose-dependent effect	–	IC50 [7]: 600 to 840 nM; growth inhibition (GI) (MCF7 [8]): Dose-dependent effect; Activity [2]: Dose-dependent effect; IC50 [9]: 600 to 840 nM; growth inhibition (GI) (HEK-293T [10]): Dose-dependent effect; Activity [4]: Dose-dependent effect; Activity (HEK-293T [11]): Dose-dependent effect
O=C1/C(=C/c2ccc(O)cc2)N=C2C=CC=CN12	–	1500	40	1500	Active	50	–
COc1ccc(/C=C\c2cc(OC)c(OC)c(OC)c2)cc1O [COMBRETASTATIN A4]	–	–	–	–	–	–	Activity [18]: Active; IC50 [12]: 2500 nM; Activity [19]: Active
O=C1/C(=C/c2ccc(Cl)cc2)N=C2C=CC(Br)=CN12	Active	–	–	–	–	–	–
O=C1/C(=C/c2ccc(Cl)cc2)N=C2C(Br)=CC(Br)=CN12	Active	–	–	–	–	–	–
COc1cc(/C=C2\N=C3C=CC=CN3C2=O)cc(OC)c1OC	–	1000	10	200	Active	55	–
